{
  "source": "ChEMBL document CHEMBL2375288",
  "about": "“Synthesis and pharmacokinetic profile of highly deuterated brecanavir analogs” (Eur J Med Chem, 2013)",
  "key": {"[1]": {"system": "Hepatocyte", "assay": "Drug metabolism in human hepatocytes assessed as formation of -[2H]-(3R,3aS,6aR)-hexahydrofuro[2,3-b]furan-3-yl (2S,3R)-4-(1-(3,4-dihydroxyphenyl)-N-isobutylmethylsulfonamido)-3-hydroxy-1-(4-((2-methylthiazol-4-yl)methoxy)phenyl)butan-2-ylcarbamate at 10 uM after 4 hrs by LC/MS/MS analysis", "format": "ADME, cell-based"}, "[2]": {"assay": "Plasma clearance in rat at 0.25 mg/kg, iv", "format": "ADME, organism-based", "parameters": "dose 0.25 mg/kg, route intravenous", "outline": "(§1)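 Intravenous dosing at 0.25 mg/kg in fed rats, given as a solution in DMSO/solutol/mannitol (2.5/10/87.5).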"}, "[3]": {"assay": "Half life in rat at 0.25 mg/kg, iv", "format": "ADME, organism-based", "parameters": "dose 0.25 mg/kg, route intravenous", "details": "in vivo", "outline": "as §1"}, "[4]": {"system": "Rattus norvegicus", "assay": "Dose-normalized AUC in rat at 0.25 mg/kg, iv", "format": "ADME, organism-based", "parameters": "dose 0.25 mg/kg, route intravenous", "details": "in vivo", "outline": "as §1"}, "[5]": {"system": "Hepatocyte", "assay": "Drug metabolism in rat hepatocytes assessed as formation of -[2H]-6-(5-((N-((2R,3S)-3-(((3R,3aS,6aR)-hexahydrofuro[2,3-b]furan-3-yloxy)carbonylamino)-2-hydroxy-4-(4-((2-methylthiazol-4-yl)methoxy)phenyl)butyl)-N-isobutylsulfamoyl)methyl)-2-methoxyphenoxy)-3,4,5-trihydroxytetrahydro-2H-pyran-2-carboxylic acid at 10 uM after 4 hrs by LC/MS/MS analysis", "format": "ADME, cell-based"}, "[6]": {"assay": "Plasma clearance in rat at 0.25 mg/kg, iv co-administered with 4 mg/kg of ritonavir", "format": "ADME, organism-based", "outline": "(§2)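 Fed rats received 0.25 mg/kg intravenously as a DMSO/solutol/mannitol (2.5/10/87.5) solution, with ritonavir co-administered at 4 mg/kg.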"}, "[7]": {"system": "Rattus norvegicus", "assay": "Dose-normalized AUC in rat at 0.25 mg/kg, iv co-administered with 4 mg/kg of ritonavir", "format": "ADME, organism-based", "details": "in vivo", "outline": "as §2"}, "[8]": {"assay": "Half life in rat at 0.25 mg/kg, iv co-administered with 4 mg/kg of ritonavir", "format": "ADME, organism-based", "details": "in vivo", "outline": "as §2"}},
  "data": [
    {"smiles": "[2H]C1([2H])Oc2ccc(S(=O)(=O)N(C[C@@]([2H])(O)[C@H](Cc3ccc(OC([2H])([2H])c4csc(C)n4)cc3)NC(=O)O[C@@]3([2H])CO[C@@]4([2H])OCC[C@H]43)C([2H])([2H])C([2H])(C([2H])([2H])[2H])C([2H])([2H])[2H])cc2O1", "values": [
      {"measurement": "Stability", "setting": "[1]", "value": "Unstable"},
      {"measurement": "clearance", "setting": "[2]", "value": 64, "unit": "mL/min/kg"},
      {"measurement": "half-life", "setting": "[3]", "value": 12, "unit": "min"},
      {"measurement": "AUC/dose", "setting": "[4]", "value": 64, "unit": "ng·h/mL/mg"},
      {"measurement": "Stability", "setting": "[5]", "value": "Unstable"}
    ]},
    {"smiles": "[2H]C1([2H])C[C@@H]2[C@H](O1)OC([2H])([2H])[C@]2([2H])OC(=O)N[C@@H](Cc1ccc(OC([2H])([2H])c2csc(C)n2)cc1)[C@]([2H])(O)CN(C([2H])([2H])C([2H])(C([2H])([2H])[2H])C([2H])([2H])[2H])S(=O)(=O)c1ccc2c(c1)OC([2H])([2H])O2", "values": [
      {"measurement": "clearance", "setting": "[2]", "value": 59, "unit": "mL/min/kg"},
      {"measurement": "half-life", "setting": "[3]", "value": 12, "unit": "min"},
      {"measurement": "AUC/dose", "setting": "[4]", "value": 59, "unit": "ng·h/mL/mg"}
    ]},
    {"smiles": "Cc1nc(COc2ccc(C[C@H](NC(=O)O[C@H]3CO[C@H]4OCC[C@H]43)[C@H](O)CN(CC(C)C)S(=O)(=O)c3ccc4c(c3)OCO4)cc2)cs1", "note": "[BRECANAVIR]", "values": [
      {"measurement": "clearance", "setting": "[2]", "value": 65, "unit": "mL/min/kg"},
      {"measurement": "half-life", "setting": "[3]", "value": 12, "unit": "min"},
      {"measurement": "AUC/dose", "setting": "[4]", "value": 66, "unit": "ng·h/mL/mg"},
      {"measurement": "clearance", "setting": "[6]", "value": 5.4, "unit": "mL/min/kg"},
      {"measurement": "AUC/dose", "setting": "[7]", "value": 774, "unit": "ng·h/mL/mg"},
      {"measurement": "half-life", "setting": "[8]", "value": 132, "unit": "min"}
    ]}
  ]
}
